Assay outcomes from PubChem BioAssay.
Sampled rows, rich in hits. Any-hit rate of the full collection: about 1.8%.
TDP2 absorb = blocks human TDP2 phosphodiesterase activity; inhibition, % at 12.8 µM; 370,000 tested, 0.34% active; recombinant TDP2, T5PNP hydrolysis, p-nitrophenol absorbance 415 nm; O95551; AID 720702;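 active means inhibition above the mean of all tested compounds plus 3 SD, set per campaign, cut at about 25% in these data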;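 further: 0% = DMSO with enzyme and 100% = buffer with substrate but no TDP2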
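Test system: Human TDP2 enzyme | Reagent: 5 mM T5PNP | Compound dosing: 12.8 µM single point, 1% DMSO | Incubation: Enzyme reaction with compound for 2 h at 37 °C | Technique: p-Nitrophenol epi absorbance | Read-out: % inhibition relative to enzyme-containing and enzyme-free wells | Benchmarks: High control without enzyme, low control DMSO plus TDP2 | Replicates: Singlicate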
Fh CTSL1 inh = cathepsin L1 inhibition, PFM18AAP counter-screen. inhibition, % at 5.96 µM. 300,000 tested, 0.49% active. recombinant F. hepatica cathepsin L1, Z-Leu-Arg-MCA fluorescence;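 active means inhibition above the mean of all tested compounds plus 3 SD, set per screening campaign, cut at about 17% in these data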;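 further: 0% = plate median of test compound wells and 100% = 1 µM Z-Phe-Ala-diazomethylketone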
PAD4 FP inh = PAD4 (human) enzyme inhibition | 330,000 tested, 0.41% active | recombinant PAD4, RCA probe fluorescence polarization | Q9UM07 | AID 485272 | inhibition, % at 6.36 µM;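 active means percent inhibition above a cutoff equal to the mean of all tested compounds plus 3 SD, cut at about 15% in these data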;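 further: 0% = PAD4 with RCA probe and DMSO and 100% = probe without PAD4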
Apaf1 inhib = inhibitors of human Apaf-1 apoptosome. O14727. reconstituted apoptosome caspase-3 activity, DEVD-Rh110 fluorescence. inhibition, % at 20 µM. 330,000 tested, 0.71% active. AID 489030; active means inhibition of at least 40% at 20 µM;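 further: plate controls were DMSO wells for no effect and DEVD-CHO caspase inhibitor wells for full effect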
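Assay system: Apoptosome proteins | Medium: pH 7.5 Hepes buffer with CHAPS, BSA, DTT | Also added: Cytochrome c and DEVD-Rh110 substrate | Times: 30 min plus 50 min, RT | Detection: Rhodamine 110 fluorescence at Ex 480/Em 540 nm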
GSTO1 counter = GSTO1 inhibition, counter-screen for RBBP9 inhibitors | inhibition, % at 5.96 µM | AID 1974 | P78417 | recombinant GSTO1, activity-based probe fluorescence polarization | 300,000 tested, 1.1% active;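 active means inhibition above the campaign mean inhibition plus 3 SD, cut at about 35% in these data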;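 further: 0% = GSTO1-1 with DMSO and 100% = wells lacking GSTO1-1 enzyme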
GSTO1 inh conf = GSTO1 (human) inhibition, confirmation; inhibition, % at 5.96 µM; shares compounds with GSTO1 counter; 2,400 tested, 54% active; AID 2176; recombinant GSTO1, probe fluorescence polarization;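 active means inhibition above the primary screen's cutoff, its mean inhibition plus 3 SD, cut at about 35% in these data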;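 further: loss of polarization as inhibitors block binding of rhodamine sulfonate ester activity probe; 0% = GSTO1 with DMSO and 100% = wells lacking GSTO1 enzyme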
Active calls of the source: *; · = no result given.

SMILES | TDP2 absorb | Fh CTSL1 inh | PAD4 FP inh | Apaf1 inhib | GSTO1 counter | GSTO1 inh conf
O=C(NCc1ccco1)c1cc(-c2cccnc2)nc2ccccc12 | 12 | 1 | 1 | -7 | 38* | 5
COc1ccc(NC(=O)N2CCN(C(=O)Nc3ccc(OC)cc3)CC2)cc1 | 7 | -6 | -3 | -13 | 5 | ·
CC(C)n1cnc2c(NCc3ccccc3)cc(Cc3ccc(F)cc3)cc21 | 5 | · | -2 | 25 | · | ·
CCOCC(=O)Nc1nnc(Cc2ccc(OC)cc2)s1 | 2 | 5 | 0 | 3 | 39* | 29
CCCC[C@H]1C2CC(OC(=O)Nc3ccc(F)cc3)C(C2)[C@H]2CCCCN21 (stereo not given in full) | -9 | · | · | · | · | ·
COC(=O)C1=C(C)N(Cc2ccccc2C(F)(F)F)C(=NCc2ccccc2C(F)(F)F)NC1c1cccc(C(F)(F)F)c1 (stereo not given) | 5 | · | · | · | · | ·
Cc1[nH]c2ccccc2c1C(=O)COC(=O)c1ccc([N+](=O)[O-])s1 | 16 | -4 | -13 | 11 | 52* | 20
Cc1ccc(C(=O)NCC(=O)OCN2C(=O)c3ccccc3C2=O)cc1C | -13 | · | 0 | -2 | · | ·
Cc1ccnc(SCc2cc(=O)c(OC(=O)c3ccc(C)c([N+](=O)[O-])c3)co2)n1 | 0 | · | · | · | · | ·
Cn1c(-c2ccccc2)c(C(=O)CCl)c2ccccc21 | 9 | · | · | · | · | ·
CN(C)CCCN(C(=O)CCSc1ccccc1)c1nc2cc3c(cc2s1)OCO3 | 1 | 0 | -2 | 1 | 12 | ·
O=C(NCC1CCCO1)c1cc(S(=O)(=O)N2CCOCC2)c(Cl)cc1Cl (stereo not given) | 3 | · | · | 0 | · | ·
Cc1ccc(O)c(N=Cc2cc(Cc3ccccc3)cc([N+](=O)[O-])c2O)c1 | -23 | · | · | 22 | · | ·
COc1ccc(N2C3=C(CC4=C2CCCC4=O)C(=O)CCC3)cc1 | 6 | 1 | 7 | 32 | 58* | 2
O=c1nc(N2CCCCC2)nc(Nc2ccccc2)[nH]1 | 3 | 0 | 0 | -9 | 2 | ·
O=C1NC(=O)/C(=C/c2cccc3ccccc23)S1 | 1 | 4 | 3 | 11 | -29 | ·
COc1ccc(S(=O)(=O)N2CCOCC2)cc1NC(=O)CN1CCN(C)CC1 | -2 | -2 | -3 | -5 | 38* | 4
CCOC(=O)C(=O)Nc1cc(C)nn1-c1nc2ccccc2[nH]1 | 2 | -3 | -7 | -16 | 45* | 3
O=C(NCc1ccccn1)Nc1ccc(Cl)c(Cl)c1 | 0 | 1 | 4 | 7 | -8 | ·
O=C(N/N=C/c1ccc(F)cc1)c1cc(-c2ccco2)nc2ccccc12 | 1 | 3 | -1 | 31 | 57* | 22
O=C1c2ccccc2C(=O)N1c1ccc(Cl)cc1 | · | 2 | 1 | 18 | -1 | ·
C/C(=N\NC(=O)c1cc(O)ccc1O)c1cccc(NC(=O)c2cccc(Cl)c2)c1 | -1 | 2 | -9 | 11 | 56* | 17
CC(=O)Oc1c(Cl)c(N2CCOCC2)c(OC(C)=O)c2ccccc12 | -3 | -8 | -5 | 12 | 44* | 9
O=C1NN(c2ccccc2)C(=O)/C1=C/c1ccc(-c2ccc(C(=O)O)cc2)o1 | 1 | 7 | -1 | 7 | -14 | ·
O=C(N[C@H](C(=O)N1CCC[C@H]1C(=O)NC1CCCC1)C1CCCCC1)c1ccco1 | 3 | · | · | · | · | ·
COc1ccc(NS(=O)(=O)c2ccc3c(c2)oc(=O)n3C)cc1Cl | -2 | -3 | 0 | 22 | 51* | 57*
CC(C)c1cc2c(c(O)c1O)[C@@]13CCCC(C)(C)C1CC2OC3=O (stereo not given in full) | -4 | 9 | 4 | 20 | 41* | 8
CC(=O)N1CCN(c2ccc(N3CCN(C(C)=O)[C@@H](C)C3)c(C)c2)[C@@H](C)C1 | -3 | · | · | · | · | ·
Nc1[nH]c(C(=O)c2ccccc2)c(-c2ccc(O)cc2)c1C(=O)NCCc1c[nH]c2ccccc12 | -13 | · | · | · | · | ·
O=C(Nc1ccc(Cl)cn1)c1ccc(COc2ccccc2Br)o1 | 1 | 4 | 1 | 14 | 63* | 3
